Experimental data published in article PMC2847389 (ACS nano, 2010).

Assay: Circulation retention / AuNP probe clearance in vivo
Design: species or system athymic nude mice
Conditions: i.v., within the first hour, normalised to 1 min post-injection, n = 5
In short: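 Male Nu/nu mice, 6-8 weeks old, anaesthetised with Avertin (240 mg/kg i.p.). Dosed i.v. by tail vein with 1 mg probe in 100 μl water, or the equivalent dye-labeled peptide in sterile water. Serum was taken at each time point after euthanasia. 100 μl serum was incubated with DTT (~286 mM final) for 16 h at RT. Q670 read at 644/670 nm. Mean ± s.d., n = 5.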

Q670 (or BHQ2)-(His-Ser-Ser-Lys-Leu-Gln)-Cys [uncomplexed peptide]
% of initial administered amount removed from serum: more than 90%
